High-throughput results deposited in PubChem BioAssay by ICCB-Longwood Screening Facility, Harvard Medical School.
BasE inh: inhibitors of Acinetobacter baumannii siderophore enzyme BasE | AID 485350 | purified BasE, fluorescence polarization binding displacement | inhibition, % (no concentration beside the values) | 0.1% of 84,000 active; in the data active = inhibition above about 25%, passing the limit was not always enough
LANA-nucl inh: inhibitors of KSHV LANA binding to nucleosomes. FITC-LANA1-23 / chicken nucleosome fluorescence polarization; hits give low values. 0.3% of 51,000 active. AID 720717. z-score (concentration not given with the values);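 active = both repeat wells score below -2 in polarization z-score versus plate sample wells, excluding overly bright wells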
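Assay system: purified chicken nucleosomes with FITC-labelled LANA N-terminal peptide (1-23) / Probe or stimulus: 50 nM FITC-LANA1-23 probe / Compound dosing: pin-transferred compound, 100 nL / Times: compound with peptide–nucleosome mix 10–45 min at room temperature / Technique: fluorescence polarization, 480 nm excitation, 535 nm parallel and perpendicular emission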
Large screens that a line does not name were inactive; ! = a repeat was not active. The entries come from a sample that favours hits as a whole.

N#CC(C(=O)Nc1ccccc1)=C1Nc2ccccc2N1	BasE inh 31 (no result: LANA-nucl inh)
NS(=O)(=O)c1ccc(CCNC(=O)CSc2ccc3c(c2)OCCO3)cc1	none (no result: LANA-nucl inh)
CCc1cccc(CC)c1N(COC)C(=O)Cn1c(Cc2ccccc2)nc2ccccc21	none (no result: LANA-nucl inh)
O=C(CSc1ccccc1)Nc1ccccc1F	none
O=C(O)CCC1(CCC(=O)O)CCCCC1=O	none
CC(Cn1nnc2ccccc21)C(=O)O (configuration not stated)	none (no result: LANA-nucl inh)
O=C(O)c1ccccc1C(=O)N1CCN(C2c3ccccc3-c3ccccc32)CC1	none (no result: BasE inh)
CC(C)NC(=O)NC1C2CC3CC(C2)CC1C3 (configuration not stated)	none
CCCCSC1=C(C#N)C(=O)NC(c2ccc(OC)cc2)S1 (configuration not stated)	none
Cc1ccnc(SCC(=O)N2CCc3ccccc3C2)n1	BasE inh 40 (no result: LANA-nucl inh)
COC(=O)c1cnn(-c2c(Cl)cccc2Cl)c1C=C(C#N)C#N	none
O=C(CC1S/C(=N\N=C2\CSC(=O)N2)N(Cc2ccco2)C1=O)Nc1ccc(Br)cc1 (configuration not stated)	none (no result: LANA-nucl inh)
Oc1ccc(Cl)c2cccnc12	none
N#CC(C(=O)Nc1ccc(Cl)c(Cl)c1)=C1Nc2ccccc2N1	none
Nc1c(S(=O)(=O)c2ccccc2)c2nc3ccccc3nc2n1Cc1ccc(S(N)(=O)=O)cc1	none (no result: LANA-nucl inh)
O=C(Oc1cccc2cccnc12)c1cc(C(F)(F)F)cc(C(F)(F)F)c1	BasE inh 42 (no result: LANA-nucl inh)
CC(=O)N1CCC(N(CCCN2CCC(C)CC2)C(=O)Nc2ccc(Br)c(C)c2)CC1	none
O=C(CSc1ncccn1)N1CCc2ccccc2C1	none
O=C(Cn1cnc2c(oc3ccccc32)c1=O)N1CCCSC1=Nc1ccccc1Cl	none (no result: LANA-nucl inh)
N#C/C(=C/c1ccc(O)c(O)c1)C(=O)OC/C=C/c1ccccc1	none
CN1c2ccccc2C(=O)C(=C2SCCCS2)S1(=O)=O	none
CCCCNC(=O)NC1C2CC3CC(C2)CC1C3 (configuration not stated)	BasE inh 26
Oc1ccc(Br)c2cccnc12	BasE inh 57
Cc1ccc(N2C(=O)NC(c3ccccc3)(C(F)(F)F)C2=O)nc1 (configuration not stated)	LANA-nucl inh -2.3
O=C1c2c(O)ccc(O)c2C(=O)c2c(NCCNCCO)ccc(NCCNCCO)c21	LANA-nucl inh -9.1
Cc1nc2c(cc1C#N)C(O)Oc1c(Cl)cc(Cl)cc1-2 (configuration not stated)	none (no result: LANA-nucl inh)
O=C(c1ccc(O)cc1)c1ccc(O)cc1O	BasE inh 31
CCN(CC)c1ccc(/C=N/N(CCC#N)C2=NS(=O)(=O)c3ccccc32)cc1	LANA-nucl inh -8.4
C1CNCCN1	none
COc1ccc(C(=O)N2C3C=CC(C3)C2(C(F)(F)F)C(F)(F)F)cc1 (configuration not stated)	none
O=C1CCCC2=C1C(c1cccc(Br)c1)Nc1ccccc1N2 (configuration not stated)	none (no result: LANA-nucl inh)
COc1ccc(S(=O)(=O)NNC(N)=S)cc1	none
COc1ccc(N/C(C)=C/C(=O)c2ccccc2)cc1	none
COC(=O)c1ccc(C2C3=C(Nc4nnnn42)C(C2CCCCC2)CCC3)cc1 (configuration not stated)	none (no result: LANA-nucl inh)
CN1CCC(NC(=S)NCCc2ccccc2)CC1	none (no result: LANA-nucl inh)
CC(=O)Nc1ccc2c(COC(=O)c3ccc(-n4cnnn4)cc3)cc(=O)oc2c1	none (no result: LANA-nucl inh)
N#CCCN(/N=C/c1ccccc1)C1=NS(=O)(=O)c2ccccc21	none (no result: LANA-nucl inh)
O=C(CNc1ccccc1)N/N=C/c1ccc(N2CCOCC2)cc1	none (no result: LANA-nucl inh)
CCOC(=O)c1cc(C(N)=S)c(=O)[nH]c1O	none
COc1ccc(CSC2=C(C#N)C(=O)NC3(CCCCC3)S2)cc1	BasE inh 39 (no result: LANA-nucl inh)
O=C(Oc1cccc2cccnc12)c1ccccc1	none
C1COCCNCCOCCN1	LANA-nucl inh -2.6
CC1CCN(S(=O)(=O)N2CCCC(C(=O)Nc3ccccc3C(=O)c3ccccc3)C2)CC1 (configuration not stated)	LANA-nucl inh -2.2
Cc1cc(C(=O)NCC(C)c2ccccc2)n[nH]1 (configuration not stated)	LANA-nucl inh -2.2
N#CC(C#N)C(c1ccccc1)c1c(O)[nH]c(=S)[nH]c1=O (configuration not stated)	none (no result: LANA-nucl inh)
CCOc1ccc(-c2nnc3ccc(SCC(N)=O)nn23)cc1	none
CN(C)c1cccc(C(=O)OCc2c(F)cccc2Cl)c1	none (no result: LANA-nucl inh)
CC(=O)OC1CC(C)(C)N(C(C)=O)C(C)(C)C1	none
COC(=O)c1cc(NC(=O)C2CCCN(S(=O)(=O)N3CCC(C)CC3)C2)cc(C(=O)OC)c1 (configuration not stated)	none
COc1ccc(S(=O)(=O)c2ccc(O)cc2)cc1	BasE inh 51
Oc1cc(O)cc(/C=C/c2ccc(O)c(O)c2)c1	BasE inh 86
CN(C)c1ccc(C(=C2C=CC(=[N+](C)C)C=C2)c2ccc(N(C)C)cc2)cc1	LANA-nucl inh -4.1!
CN(CC1COc2ccccc2O1)C(=O)C1(c2ccccc2)CC1 (configuration not stated)	none (no result: LANA-nucl inh)
Nc1ccc2c(c1)CCC2=O	none
O=C1NC(c2ccc(F)cc2)(C(F)(F)F)C(=O)N1Cc1ccco1 (configuration not stated)	none
O=C1CCCC2=C1Sc1ccccc1N2	LANA-nucl inh -2.7
CCN1/C(=C(\C#N)c2nc(C#N)c(C#N)nc2N2CCOCC2)Nc2ccccc21	LANA-nucl inh -3.2
O=C(CCC(=O)n1ncc2ccc(Cl)cc21)NCc1cccnc1	none
CN(CC1COc2ccccc2O1)C(=O)NC12CC3CC(CC(C3)C1)C2 (configuration not stated)	BasE inh 30 (no result: LANA-nucl inh)
COC(=O)c1cc(-c2cocc2C=C(C#N)C#N)ccc1Cl	LANA-nucl inh -4.7
Cc1cccc(N(C)S(=O)(=O)c2ccc(CN3C(=O)c4cccnc4C3=O)cc2)c1	none
CN(C)c1ccc(C2=CC=CC(=C3C=CC(=[N+](C)C)C=C3)O2)cc1	none (no result: LANA-nucl inh)
O=C1CC(=O)c2ccc3c4c(ccc1c24)C(=O)CC3=O	BasE inh 27
CN1c2ccccc2C(=O)/C(=N\Nc2ccccc2Cl)S1(=O)=O	LANA-nucl inh -2.4
CCN(CC)CCCC(C)Nc1c2ccc(Cl)cc2nc2ccc(OC)cc12 (configuration not stated)	LANA-nucl inh -2.3!
COC(=O)c1c(F)c(F)c(F)c(F)c1C(=O)OC	none
CCN(CC)CCSc1nc2ccc(OC)cc2[nH]1	none
NC(=O)NC(=O)CSc1nncn1-c1ccccc1	none (no result: LANA-nucl inh)
CC(=O)Nc1ccc(N/C(C)=C/C(=O)c2cccnc2)cc1	BasE inh 39
CCN(C(=O)c1cccc(Cl)c1)C1CCCCC1	none
COc1ccc(C(=O)c2ccccc2)c(O)c1	none
C=CCNc1nc(C(=O)OCC(=O)N2CC(C)OC(C)C2)cs1 (configuration not stated)	none (no result: LANA-nucl inh)
CC(CNC(=O)c1cc(C2CC2)[nH]n1)c1ccccc1 (configuration not stated)	none
CCOC(=O)N1CCC2(CC1)OC(=O)C(C)=C2C(=O)N1CCCC1	none
COC(=O)Cn1c(C)cc(C)c(C#N)c1=O	none
O=c1[nH]c2c(s1)C=Nc1cc3ccccc3cc1N2	LANA-nucl inh -2.3
C/C(Cn1nnc2ccccc21)=N/OC(=O)c1c(F)cccc1F	BasE inh 53
CN1CCN(c2nc(C#N)c(C#N)nc2C(C#N)=C2Nc3ccccc3N2)CC1	none
CCN(C(=O)NC1(C(F)(F)F)Oc2ccc(Cl)cc2O1)C1CCCCC1 (configuration not stated)	BasE inh 40
CCCSc1nc2c(c(-c3ccco3)c1C#N)CCCC2	none
